Screens as filed in PubChem.
Only some compounds are listed: those with a hit (about 4.8% of all), similar ones and a draw of the others.
Efflux pump mplx: inhibitors of Candida antifungal efflux pumps expressed in yeast; 330,000 compounds, 0.44% hits; inhibition, % at 10 µM; S. cerevisiae Candida pump triplex, Nile Red efflux;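 active = plate passing quality check with inhibition over a set limit, or well fluorescence over plate mean plus 4 SD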;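 also: Nile Red retained in pooled yeast measured as flow cytometry median fluorescence; higher means more Nile Red kept so more efflux inhibition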
CSC inhib: blocks cancer stem cells; cancer stem cell-like cells viability, luminescence; inhibition, % at 7.5 µM; 300,000 compounds, 1.1% hits; in the data active = inhibition above about 75%; tested in HMLE shEcad cells
Beta cell apopt: blocks beta cell apoptosis | INS-1E cytokine-induced death, ATP luminescence, 48 h; percent of positive-control rescue, neutral wells zero | protection from apoptosis, % (no concentration beside the values) | 300,000 compounds, 0.8% hits;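 active = Every replicate reaches about 75%, or at least half do and their mean reaches it too, limit read from the data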;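 also: higher means more ATP so stronger rescue from cytokine killing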
WT yeast gro inh: growth inhibition of WT yeast, mitochondrial fusion screen; mitochondrial fusion phenotypic screen, WT strain; inhibition, % at 10 µM; 190,000 compounds, 2.1% hits; in the data active = inhibition above about 58%; tested in S. cerevisiae
T cruzi repl: blocks replication of Trypanosoma cruzi; T. cruzi beta-gal in NIH3T3, luminescence, 90 h; inhibition, % (test concentration not listed); 300,000 compounds, 1.4% hits; AID 1885;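 active = mean inhibition across valid replicates above about 55%, limit read from the data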;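 also: signal also drops with host cell toxicity which is not excluded here; higher percent means less beta-gal luminescence so fewer parasites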
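Test system: β-gal T. cruzi (Tulahuen C4) inside NIH/3T3 cells / Quantity: 5,000 cells/well / Measured by: luminescence from GalScreen with 0.05% NP40, read after 60 min / Medium: DMEM plus 2% FBS / Measure: parasite load inhibition, % / Reagent: Tulahuen C4 trypomastigotes, 5000/well / Schedule: co-culture of at least 90 h after 3 h attachment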
Mot1-301 SUMO: inhibitors of SUMOylation pathway: yeast Mot1-301 growth rescue; AID 2716; S. cerevisiae Mot1-301 growth rescue, ATP luminescence, 38.5C; percent above DMSO median, 100 means doubled; 320,000 compounds, 1% hits; growth rescue, % at 18.8 µM;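 active = every valid replicate shows activation above 250% relative to neutral control wells; inactive = the rest, any valid replicate at or below 250%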
Numbers stand for hits; n = inactive; u = inconclusive; x = no result given.

SMILES	Efflux pump mplx	CSC inhib	Beta cell apopt	WT yeast gro inh	T cruzi repl	Mot1-301 SUMO
COc1ccc(NC(=S)N2CCc3ccccc32)cc1OC	n	n	x	x	n	n
CCC(C)n1ncn(-c2ccc(N3CCN(c4ccc(O)cc4)CC3)cc2)c1=O (stereo unspecified)	n	104.1	n	n	n	n
O=S(=O)(Nc1ccc(O)c2ccccc12)c1ccc(F)cc1	n	n	n	x	n	n
CC1CCCCN1C(=O)C(=O)c1cn(CC(=O)N2CCCC2)c2ccccc12 (stereo unspecified)	n	n	n	x	n	n
CN1C/C(=C/c2ccsc2)C(=O)/C(=C/c2ccsc2)C1	n	n	n	n	56	n
CCn1c(=O)n(CC)c2cc(N3CCCC3)c(NC(=O)c3cc(Br)ccc3OC)cc21	n	n	n	x	64.3	n
OCCN1CCN(CC/C=C2/c3ccccc3CSc3ccccc32)CC1	n	n	x	x	n	n
CCN(CC)c1ccc(/C=N/NC(=O)c2nnn(-c3nonc3N)c2C(C)C)c(O)c1	n	n	91	x	n	n
O=C1/C(=C/c2ccc(C(=O)O)cc2)CCC/C1=C\c1ccc(C(=O)O)cc1	n	n	n	n	n	n
Brc1ccc2[nH]c3c(N4CCc5ccccc5C4)ncnc3c2c1	n	80.0	n	n	n	344.0
O=c1c2cc(Cl)ccc2nc(-c2ccccc2)n1O	n	n	n	n	n	n
Cc1ccc(C2CCN(C(=S)NC3CCCCC3)C2)cc1 (stereo unspecified)	n	n	n	66	n	n
COc1ccc(/C=N/N(c2ccccc2)c2ccccc2)cc1O	n	81	n	x	n	n
CC1(C)C(=O)N(CCN2CCC(C(=O)c3ccc(F)cc3)CC2)c2ccccc21	n	n	n	x	x	n
Cc1cc(C)c(N2CCN(S(=O)(=O)N3CCCCCC3)CC2)c(C)c1	n	x	n	61	n	n
COc1ccccc1S(=O)(=O)c1ccccc1[N+](=O)[O-]	n	n	n	n	n	n
Clc1ccc(-c2nnc(Sc3nc4ccccc4o3)c3ccccc23)cc1	n	n	n	n	n	n
COc1ccc(-c2sc3ccc(OC)cc3c2C#CCCO)cc1	n	99	n	x	n	n
O=C(Nc1cnn(C23CC4CC(CC(C4)C2)C3)c1)c1cc(-c2ccccc2)on1	n	81	n	n	61	n
CCOC(=O)C1=CNS(=O)(=O)NC1c1ccc(Br)cc1F (stereo unspecified)	n	x	x	x	x	x
Cc1ccc(S(=O)(=O)Nc2ccccc2-c2ccccc2NS(=O)(=O)c2ccc(C)cc2)cc1	n	u	n	62.1	n	n
Cc1ccc2c(c1)c1c(n2CC(O)Cn2nc(C)c(Br)c2C)CCCC1 (stereo unspecified)	n	x	n	76	n	n
Cc1ccc(S(=O)(=O)Nc2ccccc2CNc2ccc(Br)cn2)cc1	n	n	n	65.0	n	n
O=C(Nc1cccc(Cl)c1)Nc1csc([N+](=O)[O-])c1	n	u	126	x	64	n
CC1=NOC(=O)/C1=C\c1ccc(-c2ccc(Br)cc2C(=O)O)o1	n	n	n	n	n	n
SMILES	Efflux pump mplx	CSC inhib	Beta cell apopt	WT yeast gro inh	T cruzi repl	Mot1-301 SUMO
Cc1cc(C)n(-c2c(C)[nH]c3ccccc23)n1	n	n	n	n	n	n
O=C(Nc1ccc(OCC(F)(F)C(F)F)c(C(F)(F)F)c1)c1ccccc1O	n	n	122	75	n	n
COc1ccc(CC(=O)Nc2ccc(S(=O)(=O)N(C)C3CCN(C)CC3)cc2)cc1	n	x	x	x	x	x
O=C(/C=C/c1ccccc1Cl)c1ccccc(=O)c1O	n	108	n	n	58	n
CC(C)N(C(=O)Cn1c(=O)oc2ccccc21)c1ccccc1	n	n	x	x	n	n
CCCOc1ccc(CNC(=S)N/N=C/c2ccc([N+](=O)[O-])cc2)cc1	n	n	n	n	61.2	n
CC(C)c1nc(N2CCCC2)c(C#N)c2c1CCCC2	n	n	n	70	n	n
COc1cccc(C2C(C(=O)c3cc4ccccc4o3)=C(O)C(=O)N2CCN(C)C)c1OC (stereo unspecified)	n	n	n	x	n	n
S=c1[nH]nc(COc2ccccc2)n1/N=C/C=C/c1ccccc1	n	n	n	71	n	n
CSc1ccc(/C=N/n2c(Cc3ccc(Br)cc3)n[nH]c2=S)cc1	n	n	n	71	n	n
Cc1ccc(CCNC(=O)CN(C)S(=O)(=O)c2ccc3c(c2)n(C)c(=O)c(=O)n3C)cc1	n	x	n	x	n	n
COc1ccc(NC(=S)NC(NC(=O)c2cccc3ccccc23)C(Cl)(Cl)Cl)c([N+](=O)[O-])c1 (stereo unspecified)	n	n	n	n	68	n
